The subject of test [1] is PANC-1. Description: Antiproliferative activity against human PANC1 cells assessed as reduction in cell viability incubated for 72 hrs by MTT assay. In kind it is functional, cell-based. Conditions: PANC-1, 72 h. Put shortly:
(§1)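 PDAC cells grown in DMEM or RPMI1640 with 10% FBS and penicillin/streptomycin at 37 °C, 5% CO2. Plated in triplicate, then treated with a concentration series for 72 h. Viability read by MTT. IC50 calculated from dose-response curves.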

The subject of a further test is BXPC-3. Nature of the test: Antiproliferative activity against human BxPC3 cells assessed as reduction in cell viability incubated for 72 hrs by MTT assay. In kind it is functional, cell-based. Conditions: BXPC-3, 72 h. The essentials: as §1
In general terms: Formazan colour is commonly taken as a measure of viable cells.

In the next test the test system is MIA PaCa-2. Description: Antiproliferative activity against human MIAPaCa2 cells assessed as reduction in cell viability incubated for 72 hrs by MTT assay. Format: functional, cell-based. Particulars: MIA PaCa-2, 72 h. Put shortly: as §1
For the next test, the system named is ASPC1. Description: Antiproliferative activity against human AsPC1 cells assessed as reduction in cell viability incubated for 72 hrs by MTT assay. In kind it is functional, cell-based. Particulars: ASPC1, 72 h. Put shortly:
as §1

Test [2] relates to PANC-1. Description: Antitumor activity against human PANC1 cells xenografted in BALB/c nude mouse assessed as inhibition of tumor growth at 150 mg/kg/day, po for 30 days relative to control. In kind it is functional. Particulars: PANC-1, po, 720 h, read-out: TGI. The essentials:
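Female BALB/c nude mice, 6-8 weeks old, injected subcutaneously in the right flank with 5×10^6–1×10^7 PANC-1 cells. At 130-150 mm³, mice randomized into 4 groups (n = 6) and dosed orally once daily for 30 days against vehicle. Tumor volume followed over time. Inhibition rate assessed against control.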

`COC(=O)c1cc(NS(=O)(=O)c2cc(Cl)cc(Cl)c2)ccc1S(=O)(=O)Nc1cc(Br)c(F)cc1C`: the IC50 (in general, the concentration needed to halve the response being measured) was determined as 35.2 µM with PANC-1 [1], 58 µM in the test with BXPC-3, 55.6 µM with MIA PaCa-2 and 50.5 µM in the test on ASPC1. The inhibition in vivo at 150 mg/kg/day in the test on PANC-1 [2] was 78%.
